pEC50, pIC50: −log10 of the molar value. Non-standard residues stand in square brackets, D forms with d. Residues, ends and D or L forms follow the SMILES beside them. *: point of attachment. dCha = N[C@H](CC1CCCCC1)C(=O)O; Bz = O=C(c1ccccc1)*
How the values were obtained:
[1] = biological target: T1, N-formyl peptide receptor 2 (Homo sapiens, UniProt P25090); assay: Agonist activity at FRP2 (unknown origin) transfected in human HL60 cells assessed as calcium mobilization incubated for 30 mins and measured for 5 sec for 240 sec by fluorometry; assay type: functional, cell-based; details: for pEC50: read-out: EC50
T1 sequence (P25090 whole entry): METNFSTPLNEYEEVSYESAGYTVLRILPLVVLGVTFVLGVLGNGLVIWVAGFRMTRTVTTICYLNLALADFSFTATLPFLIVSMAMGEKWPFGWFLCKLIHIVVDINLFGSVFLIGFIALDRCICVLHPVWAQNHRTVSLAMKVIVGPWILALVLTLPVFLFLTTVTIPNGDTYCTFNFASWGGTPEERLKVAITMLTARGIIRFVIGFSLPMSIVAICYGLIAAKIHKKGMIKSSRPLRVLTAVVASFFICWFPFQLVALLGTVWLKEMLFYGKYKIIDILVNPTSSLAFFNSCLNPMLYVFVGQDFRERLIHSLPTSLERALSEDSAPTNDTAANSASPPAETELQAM
Procedure, shortened: (§1)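 Stably transfected HL60 cells, with G418 dropped in the final culture round, loaded with Fluo-4 AM (1.25 µg/mL final) for 30 min at 37 °C in the dark. Cells were washed into HBSS with Ca2+/Mg2+ plus 10 mM HEPES, 2×10^5 cells/well. Compound added by injector, fluorescence (ex 485/em 538 nm) read every 5 s for 240 s at room temperature. Peak change over baseline in the first 3 min; EC50 by nonlinear regression.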

fMet-Leu-Phe receptor [2] = biological target: T2, fMet-Leu-Phe receptor (Homo sapiens, UniProt P21462); assay: Antagonist activity against FPR1 in human neutrophils assessed as calcium mobilization preincubated for 30 mins followed by fMLF addition and measured for 5 sec for 240 sec by fluorometry
T2 sequence (P21462 whole entry): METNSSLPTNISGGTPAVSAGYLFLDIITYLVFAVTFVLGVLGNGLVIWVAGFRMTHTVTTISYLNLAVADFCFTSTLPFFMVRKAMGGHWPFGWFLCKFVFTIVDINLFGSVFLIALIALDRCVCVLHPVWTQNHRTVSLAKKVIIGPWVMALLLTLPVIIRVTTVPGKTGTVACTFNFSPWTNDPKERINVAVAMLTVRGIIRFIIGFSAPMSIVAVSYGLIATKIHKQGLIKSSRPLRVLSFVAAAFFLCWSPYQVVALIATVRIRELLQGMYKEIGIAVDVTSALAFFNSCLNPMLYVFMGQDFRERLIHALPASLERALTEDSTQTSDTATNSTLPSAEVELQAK

fMet-Leu-Phe receptor [3] = biological target: T2, fMet-Leu-Phe receptor; assay: Antagonist activity against FPR1 (unknown origin) transfected in human HL60 cells assessed as calcium mobilization preincubated for 30 mins followed by fMLF addition and measured for 5 sec for 240 sec by fluorometry; assay type: functional, cell-based
Procedure, shortened: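 FPR1-HL60 cells or donor neutrophils, Fluo-4 AM-loaded (1.25 µg/mL final, 30 min, 37 °C), in HBSS+/10 mM HEPES, 2×10^5 cells/well. Compound pretreatment 30 min at room temperature, then 5 nM fMLF. Peak fluorescence rise (485/538 nm) in the first 3 min was normalized to 5 nM fMLF alone (100%). IC50 from 5–6-point curves by nonlinear regression; maximal antagonist concentration ~50 μM.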

fMet-Leu-Phe receptor [4] = biological target: T2, fMet-Leu-Phe receptor; assay: Agonist activity at FPR1 (unknown origin) transfected in human HL60 cells assessed as calcium mobilization incubated for 30 mins and measured for 5 sec for 240 sec by fluorometry; assay type: functional, cell-based; procedure, shortened: as §1
[5] = biological target: T1, N-formyl peptide receptor 2; assay: Antagonist activity against FPR2 (unknown origin) transfected in human HL60 cells assessed as calcium mobilization preincubated for 30 mins followed by WKYMVM addition and measured for 5 sec for 240 sec by fluorometry; assay type: functional, cell-based
Procedure, shortened: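 FPR2-transfected HL60 cells, Fluo-4 AM-loaded (1.25 µg/mL final, 30 min, 37 °C), in HBSS+/10 mM HEPES, 2×10^5 cells/well. 30 min room-temperature compound pretreatment, then 5 nM WKYMVM. Peak fluorescence rise (485/538 nm) in the first 3 min, normalized to 5 nM WKYMVM alone (100%). IC50 by nonlinear regression of 5–6-point curves.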

fMet-Leu-Phe receptor [6] = biological target: T2, fMet-Leu-Phe receptor; assay: Agonist activity at FPR1 in human neutrophils assessed as calcium mobilization incubated for 30 mins and measured for 5 sec for 240 sec by fluorometry; assay type: functional
Procedure, shortened: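 Neutrophils from healthy donor blood were isolated by dextran sedimentation, Histopaque 1077 gradient and hypotonic RBC lysis. They were loaded with Fluo-4 AM (1.25 µg/mL final) for 30 min at 37 °C, then resuspended in HBSS+ with 10 mM HEPES, 2×10^5 cells/well. Compound injected; fluorescence (485/538 nm) read every 5 s for 240 s at room temperature. Peak rise over baseline in the first 3 min; EC50 by nonlinear regression.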

Neutrophil = assay: Inhibition of fMLF-induced migration of human neutrophil preincubated for 30 mins followed by fMLF stimulation and measured after 60 mins by luminescence based assay

Structure (SMILES) | EC50 [1] | pIC50 (fMet-Leu-Phe receptor [2]) | pIC50 (fMet-Leu-Phe receptor [3]) | EC50 (fMet-Leu-Phe receptor [4]) | IC50 [5] | EC50 (fMet-Leu-Phe receptor [6]) | pIC50 (Neutrophil) | pEC50 [1] | pIC50 ([5]; read-out: IC50)
COC(=O)[C@@H](Cc1ccccc1)NC(=O)[C@@H](Cc1c[nH]c2ccccc12)NC(=O)c1ccccc1 | Not Active | 4.50 | 4.78 | Not Active | Not Active | Not Active |  |  | 
COC(=O)[C@H](NC(=O)[C@H](Cc1c[nH]c2ccccc12)NC(=O)c1ccccc1)C(C)C | Not Active | 4.60 | 4.93 | Not Active | Not Active | Not Active |  |  | 
COC(=O)[C@@H](CC1CCCCC1)NC(=O)[C@H](Cc1c[nH]c2ccccc12)NC(=O)c1ccccc1 (Bz-Trp-[dCha]-OMe) | Not Active | 6.92 | 6.17 | Not Active | Not Active | Not Active | 6.21 |  | 
COC(=O)[C@H](Cc1ccccc1)NC(=O)[C@@H](Cc1c[nH]c2ccccc12)NC(=O)c1ccccc1 | Not Active | 4.96 | 4.43 | Not Active | Not Active | Not Active |  |  | 
COC(=O)[C@@H](CC(C)C)NC(=O)[C@H](Cc1c[nH]c2ccccc12)NC(=O)c1ccccc1 |  | 4.84 | 4.61 | Not Active | Not Active | Not Active |  | 4.96 | 
COC(=O)[C@@H](Cc1ccccc1)NC(=O)[C@H](Cc1c[nH]c2ccccc12)NC(=O)c1ccccc1 | Not Active | 6.74 | 6.35 | Not Active | Not Active | Not Active | 6.32 |  | 
COC(=O)[C@H](Cc1ccccc1)NC(=O)[C@H](Cc1c[nH]c2ccccc12)NC(=O)c1ccccc1 | Not Active | 5.62 | 5.24 | Not Active |  | Not Active | 5.80 |  | 4.91
COC(=O)[C@@H](Cc1ccccc1)NC(=O)[C@H](Cc1c[nH]c2ccccc12)NC(=O)C1CCCCC1 | Not Active | 5.48 | 6.27 | Not Active | Not Active | Not Active | 5.51 |  | 
COC(=O)[C@@H](Cc1ccccc1)NC(=O)[C@H](Cc1c[nH]c2ccccc12)NC(=O)OC(C)(C)C |  | 4.90 | 4.77 | Not Active | Not Active | Not Active |  | 4.98 | 
COC(=O)[C@@H](Cc1ccccc1)NC(=O)[C@H](Cc1c[nH]c2ccccc12)NC(=O)CC(C)C | Not Active | 4.56 | 4.71 | Not Active | Not Active | Not Active |  |  | 
